Measurements pooled from the literature.
Target: Serine/threonine-protein kinase MRCK alpha (CDC42BPA, Homo sapiens, UniProt Q5VT25)

The remaining activity of `CCCOc1ccc(OC)c(F)c1C(=O)c1ccc(C(=O)N[C@@H]2CNC[C@H]2NC(=O)c2ccc3[nH]ncc3c2)cc1` is reported as -3% (enzyme activity; inhibitor; 10 µM).
The remaining signal of `CS(=O)(=O)CCNCc1ccc(-c2ccc3ncnc(Nc4ccc(OCc5cccc(F)c5)c(Cl)c4)c3c2)o1` is reported as 88.2% (cell-free assay; 0.5 µM).
`CNC(=O)c1cc(Oc2ccc(NC(=O)Nc3ccc(Cl)c(C(F)(F)F)c3)cc2)ccn1` gave an inhibition of 9% (enzyme activity; inhibitor; 0.3 µM).
For `COc1cc2ncnc(Nc3ccc(Oc4ccccc4)c(C)c3C)c2cc1OC`, the inhibition was -6% (enzyme activity; inhibitor; 1 µM).
For `CCN(CC)CCNC(=O)c1c(C)[nH]c(/C=C2\C(=O)Nc3ccc(F)cc32)c1C`, the inhibition was 10% (enzyme activity; inhibitor; 10 µM).
The remaining binding of `Nc1cnc(N2CCc3cc(S(=O)(=O)Nc4c(F)cc(Cl)cc4F)cc(N4CCCC4=O)c32)nc1` is reported as 100% (cell-free assay; competition with immobilised ligand; 1 µM).
`CC(C)(C)c1nc(-c2cccc(NS(=O)(=O)c3c(F)cccc3F)c2F)c(-c2ccnc(N)n2)s1` has a remaining activity of 88% (enzyme activity; inhibitor; radiometric; 1 µM).
With `CC(C)(O)c1cncc(-c2nc3ccc(F)cc3n2C2CC2)c1` the remaining binding was 100% (cell-free assay; competition with immobilised ligand; 1 µM).
`Cc1cc(NC(=O)c2cccc3cc(-c4cccc5[nH]nc(N)c45)ccc23)ccc1F` has an activity vs control of 92% (enzyme activity; inhibitor; 0.1 µM).
For `O=C(NS(=O)(=O)c1ccc(NCC2CCOCC2)c([N+](=O)[O-])c1)c1ccc(N2CCN(Cc3ccc(C(F)(F)F)cc3-c3ccc(Cl)cc3)CC2)cc1Oc1cnc2[nH]ccc2c1`, the remaining binding was 96% (cell-free assay; competition with immobilised ligand; 1 µM).
With `Cc1ccc(C(=O)Nc2ccc(CN3CCN(C)CC3)c(C(F)(F)F)c2)cc1C#Cc1cnc2cccnn12` the remaining activity was 99% (enzyme activity; inhibitor; 23.5 nM).
With `COc1ccc2cc(OCC3(C(=O)O)CN(C(=O)c4ccc(F)cc4)C3)ccc2c1` the remaining binding was 100% (cell-free assay; competition with immobilised ligand; 1 µM).
The remaining activity of `O=C(Nc1cnn(-c2csc(C(=O)NC3COC3)c2)c1)Nc1c(F)cccc1Cl` is reported as 99% (enzyme activity; inhibitor; 5 µM).
`O=C(O)c1cc(-c2ccc(C3CCNCC3)cc2)c2ccc(-c3ccc(C(F)(F)F)cc3)cc2c1` has a remaining binding of 100% (cell-free assay; competition with immobilised ligand; 1 µM).
For `COc1cc(Cl)c(C(=O)N[C@@H](CN[C@H]2CC[C@@H](N)CC2)Cc2ccc(C#N)cc2)cc1-c1ccc(CN[C@H](C)c2ccc(C)cc2)o1`, the remaining activity was 99% (enzyme activity; inhibitor; 1 µM).
